The list is not random: actives were taken first. Their share in the collection is about 1.6%.
NR1D1 modulator: modulates human Rev-erb alpha binding to DNA; 0.79% of 370,000 active; activity, % at 10 µM; P20393; Rev-erbα–FITC-DNA binding, fluorescence polarization, 90 min; AID 1259318;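 active means activity above about 14%, limit read from the data; passing the limit was not always enough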;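 further: 0% = DMSO wells with 35 nM protein and 100% = DMSO wells with 750 nM protein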
NR2E3 ag-1: activates human NR2E3 receptor | Q9Y5X4 | CHO-S Gal4-NCOR/VP16-NR2E3 two-hybrid, luciferase | inhibition of corepressor binding, % at 3.98 µM | 0.35% of 360,000 active;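 active means inhibition above the mean of all tested compounds plus 3 SD, cut at about 70% in these data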;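 further: 0% = DMSO with NR2E3 transfected cells and 100% = cells lacking NR2E3 construct; higher means lower luciferase signal from less NR2E3 corepressor binding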
NR2E3 ag-2: agonists of human nuclear receptor NR2E3. Q9Y5X4. GST-NR2E3/biotin-RetCOR TR-FRET, 1536-well. inhibition of corepressor binding, % at 4.78 µM. 0.12% of 320,000 active. AID 2300;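 active means percent inhibition above the cutoff of mean plus 3 SD of all tested compounds, set per screening campaign, cut at about 20% in these data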;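 further: 0% = DMSO wells and 100% = biotin wells as full block of FRET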
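Format: 1536-well format; test system: GST-NR2E3 and biotin-RetCOR proteins; read-out basis: percent inhibition of TR-FRET ratio; timing: 5 h incubation at 4 °C; detection: time-resolved FRET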
PKA-R1A activ: activators of PKA-R1A complex; P00514+P68181; PKA-R1A dissociation, Cy5-IP20 fluorescence polarization; scaled: DMSO 0%, 113 µM cGMP 100%; activation, % at 11.4 µM; 0.083% of 340,000 active; AID 504707;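 active means percent activation above the mean of all tested compounds plus 3 SD, cut at about 19% in these data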;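 further: higher means more PKAc released from R1A so a rise in polarization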
PG9 binder: binds the HIV-1 gp120 antibody PG9; TR-FRET gp120-PG9 antibody binding; inhibition, % at 6.7 µM; 0.43% of 360,000 active; AID 624416; in the data active means inhibition above about 8.5%
PKA-R2B act: activates the human PKA-R2B holoenzyme complex. P22694+P31323. PKA-R2B holoenzyme dissociation, Cy5-IP20 fluorescence polarization; R2B truncated from residue 108, S112A mutant; 0% DMSO only, 100% 113 µM cGMP. activation, % at 11.4 µM. 0.079% of 340,000 active. AID 504700;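 active means activation above a cutoff set at the mean over all compounds plus 3 SD, cut at about 18% in these data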;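 further: higher means more holoenzyme dissociation and a rise in polarization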
Target sequence (P31323 whole entry, looked up, other chains not shown, the tested form may be a part): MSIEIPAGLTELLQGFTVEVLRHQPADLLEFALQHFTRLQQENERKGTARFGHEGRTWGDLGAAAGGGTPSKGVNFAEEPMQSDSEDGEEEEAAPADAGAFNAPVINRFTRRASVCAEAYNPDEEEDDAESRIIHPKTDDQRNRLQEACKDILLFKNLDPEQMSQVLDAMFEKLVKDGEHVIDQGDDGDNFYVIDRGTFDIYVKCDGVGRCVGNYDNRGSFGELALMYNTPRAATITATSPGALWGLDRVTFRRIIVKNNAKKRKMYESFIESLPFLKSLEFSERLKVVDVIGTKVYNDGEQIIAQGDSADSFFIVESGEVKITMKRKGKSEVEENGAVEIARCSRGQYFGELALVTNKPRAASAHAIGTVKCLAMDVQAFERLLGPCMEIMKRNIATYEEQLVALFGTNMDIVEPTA
NR2E3 ag confirm: NR2E3 agonism confirmed in two-hybrid assay | CHO-S mammalian two-hybrid NR2E3-NCOR, luciferase luminescence | inhibition, % at 3.98 µM | 51% of 2,300 active | shares compounds with NR2E3 ag-1;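 active means average inhibition above a cutoff equal to the mean inhibition of all tested compounds plus one SD, cut at about 70% in these data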;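 further: 0% = DMSO in NR2E3 cells and 100% = DMSO in cells lacking NR2E3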
GAL4-VP16 luc: GAL4-VP16 reporter inhibition in NR2E3 agonist counterscreen. shares compounds with NR2E3 ag-1. CHO-S GAL4-VP16 luciferase reporter, luminescence. inhibition, % at 3.98 µM. 29% of 2,300 active. AID 624379;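 active means mean inhibition above a cutoff equal to the average over all tested compounds plus one standard deviation, cut at about 70% in these data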;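 further: luciferase from a UAS reporter driven by GAL4-VP16 transactivation; 0% = DMSO with VP16-transfected cells and 100% = DMSO with cells lacking VP16; higher means less reporter light so more repression of VP16 activity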
The depositor's hits bear a star; · = not tested or not shown.

SMILES	NR1D1 modulator	NR2E3 ag-1	NR2E3 ag-2	PKA-R1A activ	PG9 binder	PKA-R2B act	NR2E3 ag confirm	GAL4-VP16 luc
CC(=NNC(=S)N1CC2CCC(CC2)C1)c1ccccn1	3	87*	·	11	-1	-6	-37	-9
CCN(CC)S(=O)(=O)c1cc(NC(=O)CNc2cccc(S(=O)(=O)N3CCCC3)c2)ccc1C	·	70	2	-2	·	6	61	53
Cc1ccc(N2CC(C(=O)Nc3nccs3)CC2=O)cc1Cl (configuration not stated)	-2	48	2	-1	-1	6	59	21
COC(=O)C1CN(Cc2cn(Cc3ccc(F)cc3)nn2)CCS(=O)(=O)N1Cc1ccc(OC)cc1 (configuration not stated)	2	·	·	·	·	·	·	·
Cc1cc(CN(C)C(=O)c2cc(COc3ccc4ncccc4c3)on2)on1	0	48	0	-9	0	-4	73*	63
CCOC(=O)C1CCN(C(=O)C2CCCN(S(=O)(=O)c3ccc(OCC)c(Cl)c3)C2)CC1 (configuration not stated)	-1	70	-2	-8	-3	0	21	51
Fc1ccc(NC(=S)NNc2ncc(C(F)(F)F)cc2Cl)c(F)c1	2	80*	4	4	-2	-2	67	57
CC(=NNC(=S)N1CCN(C2CCCCCC2)CC1)c1ccccn1	1	78*	·	-2	-2	-12	19	-7
S=C(NCCc1ccccc1)Nc1cccc2cnccc12	0	74*	1	-13	-2	-9	91*	79*
CN1CCCCC(NC(=O)c2ccc(F)cc2)C1=O (configuration not stated)	2	·	·	·	-1	·	·	·
c1ccc(CCNc2nc(-c3ccccn3)nc3ccccc23)cc1	4	103*	0	-10	-4	-7	100*	85*
Cc1ccc(S(=O)(=O)NCc2ccc(C(=O)N3CCN(c4ccc([N+](=O)[O-])cc4)CC3)cc2)cc1	2	58	-2	-18	2	-9	83*	62
CCN(CC)C(=O)CC[C@H]1CC[C@]2(CCCN(S(=O)(=O)c3ccccc3)C2)O1	1	·	·	·	·	·	·	·
CC1C(=O)N(Cc2cn(CCC3OCCCO3)nn2)CCS(=O)(=O)N1Cc1ccc(-c2ccc(Cl)c(Cl)c2)cc1 (configuration not stated)	8	68	·	-8	0	6	93*	77*
CCC(C)(C)c1ccc(Oc2ccc(N)cc2)cc1	8	61	·	-8	-2	-5	60	70
Cc1cc(C)c(NC(=O)CSc2nc3ncc(Cl)cc3[nH]2)c(C)c1	11	-37	1	-5	3	-1	·	·
COc1ccc(/C=N/Nc2cc(C)nc(-n3nc(C)cc3C)n2)c(OC)c1	1	65	2	0	1	5	8	5
O=C(C[C@H]1CC[C@@H](NC(=O)Cc2cccnc2)[C@@H](CO)O1)NCc1ccc2c(c1)OCO2	-2	·	·	·	-2	·	·	·
N#Cc1c(-c2ccccc2)nc(SCc2ccc(Cl)cc2)[nH]c1=O	-3	72*	6	8	1	2	58	36
CCC(=O)Nc1cc2nn(-c3ccc(C)cc3)nc2cc1C	11	49	2	-6	0	6	-23	-99
O=C(Nc1ccccc1N1CCCC1)c1cc(S(=O)(=O)N2CCOCC2)ccc1Cl	2	5	2	9	-2	5	·	·
CC1(C)O[C@@H]2CC3C4C[C@H](F)C5=CC(=O)CC[C@]5(C)C4[C@@H](O)C[C@]3(C)[C@]2(C(=O)CO)O1 (some centres not stated)	-4	·	·	·	·	·	·	·
Cc1ccc(C2(c3ccc(C)cc3)CC2C(=O)Nc2ccc([N+](=O)[O-])cc2O)cc1 (configuration not stated)	3	100*	0	-10	0	-7	99*	90*
CC1=NN(c2nc(-c3ccc(F)cc3)cs2)C(=O)C1	·	15	3	-6	·	2	·	·
Cc1ccc(C(=O)c2cc(O)c(O)c([N+](=O)[O-])c2)cc1	4	·	·	·	·	·	·	·
SMILES	NR1D1 modulator	NR2E3 ag-1	NR2E3 ag-2	PKA-R1A activ	PG9 binder	PKA-R2B act	NR2E3 ag confirm	GAL4-VP16 luc
CCOC(=O)C(=O)NNc1ccc(F)cc1	-3	65	0	·	-1	·	12	-4
CC(NC(=O)Cc1ccccc1)c1ccc(F)cc1 (configuration not stated)	1	8	2	-1	-1	-8	·	·
Cc1ccc(NC(=O)OCCCN2C(=O)CCC23CCC(C)CC3)cc1 (configuration not stated)	2	·	·	·	·	·	·	·
COc1ccc(NS(=O)(=O)c2ccc(NC(=O)C3CC3)cc2)cc1	11	52	4	-2	-4	2	27	42
CCc1nc2c(c(=O)c3ccccc3n2C)c(=O)n1CCc1ccc(OC)cc1	·	·	-4	·	·	·	·	·
Cc1cc(NC(=O)/C=C/c2ccccc2)c(C(C)C)cc1O	-5	-17	-1	1	-1	14	·	·
Cc1cccc(NC(=O)c2cnc3scc(C)n3c2=O)c1	12	-63	7	9	0	1	·	·
CCCCCc1ccc(CC(=O)Nn2c(C)nc3ccccc3c2=O)cc1	-2	64	0	-18	-1	-11	76*	70
CC(C)[C@@H](C)/C=C/[C@@H](C)[C@H]1CC[C@@H]2[C@]1(C)CCC1[C@]23C=C[C@]2(C[C@@H](O)CC[C@]12C)N(c1cnccn1)O3 (some centres not stated)	3	·	·	·	0	·	·	·
CCOC(=O)C(C)Sc1nc(-c2ccccn2)ncc1OC (configuration not stated)	-2	44	-4	7	-2	-3	·	·
CC(=O)Nc1ccc(SCC(=O)c2cc(C)n(-c3ccccc3)c2C)cc1	1	56	0	-6	-1	-9	64	-8
CC1(C)O[C@@H]2CC3C4CCC5=CC(=O)CCC5(C)[C@]4(F)C(O)CC3(C)[C@]2(C(=O)CCl)O1 (some centres not stated)	-2	·	·	·	·	·	·	·
O=C(Nc1ccc2c(c1)C(=O)NC2=O)c1ccc(Cl)s1	4	-7	1	-22	-3	-7	·	·
Cc1cc(C)nc(SCC(=O)Nc2sc3c(c2C#N)CCC(C)C3)n1 (configuration not stated)	4	71*	-3	-3	-4	-9	74*	77*
COC(=O)C1CN(Cc2ccc(OC)cc2)CCS(=O)(=O)N1Cc1ccc(C(F)(F)F)cc1 (configuration not stated)	8	·	·	·	·	·	·	·
C[C@@H]1CN([C@H](C)CO)C(=O)c2cc(NC(=O)Nc3ccccc3)ccc2O[C@@H](C)CCCCO[C@H]1CN(C)S(=O)(=O)c1ccc(F)cc1	-1	·	·	·	·	·	·	·
CCOC(=O)c1ccc2c(c1)n(CC)c(/C=C/N(C)c1ccccc1)[n+]2CC	-4	-27	-2	-4	-1	8	·	·

Screening data deposited in PubChem BioAssay by several laboratories.
